From ChEMBL document CHEMBL3632461 (J Med Chem, 2015) come the findings set out here.

Each structure is given as a SMILES string.

The term IC50 denotes the concentration needed to halve the response being measured. Usually Tmax stands for the time at which the peak concentration occurs. As a reminder, the EC50 is the concentration that produces a half-maximal response.

In data set [1] the target is T1, Cytochrome P450 2C9 (Homo sapiens, UniProt P11712). Description: Reversible inhibition of CYP2C9 in human liver microsomes by LC-MS/MS analysis. It is filed as ADME. The procedure, abridged: (§1)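 Reversible inhibition of the major CYP enzymes tested in human liver microsomes using established protocols.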
T1 sequence (P11712 whole entry): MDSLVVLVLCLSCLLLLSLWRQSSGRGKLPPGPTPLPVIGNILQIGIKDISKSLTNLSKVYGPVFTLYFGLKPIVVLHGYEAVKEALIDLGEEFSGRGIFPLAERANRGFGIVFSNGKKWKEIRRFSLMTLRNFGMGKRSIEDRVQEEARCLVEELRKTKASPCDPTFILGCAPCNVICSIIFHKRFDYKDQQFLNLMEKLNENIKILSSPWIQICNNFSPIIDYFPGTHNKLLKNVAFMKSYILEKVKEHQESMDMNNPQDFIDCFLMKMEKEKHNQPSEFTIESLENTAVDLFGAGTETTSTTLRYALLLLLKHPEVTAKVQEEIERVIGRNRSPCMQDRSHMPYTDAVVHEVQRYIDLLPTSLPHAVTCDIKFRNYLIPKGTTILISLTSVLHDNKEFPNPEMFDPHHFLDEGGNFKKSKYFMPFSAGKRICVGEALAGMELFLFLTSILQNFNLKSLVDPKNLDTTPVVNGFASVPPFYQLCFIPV
(In general: Microsomes from liver hold many membrane-bound enzymes, among them those of drug oxidation.)

Data set [2] is described as follows: Tmax in cynomolgus monkey at 3 or 5 mg/kg, po. The format is ADME, organism-based, Macaca fascicularis. The settings on record: in vivo. The procedure, abridged:
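Male animals (CD-1 mice 25−35 g, cannulated Wistar-Han rats 250 g, beagle dogs 12 kg, cynomolgus monkeys 7 kg), fasted overnight and fed 1.0 or 2.0 h after dosing, water ad libitum. Oral dose 3 or 5 mg/kg in 0.5% methylcellulose. Parameters calculated from plasma concentration−time data; mean ± SD for n = 3, individual values for n = 2.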

In the next data set the target is Cytochrome P450 2D6 (Homo sapiens, UniProt P10635). Description: Reversible inhibition of CYP2D6 dextromethorphan O-demethylase activity in human liver microsomes by LC-MS/MS analysis. The format is ADME. The procedure, abridged: as §1
Sequence of Cytochrome P450 2D6 (P10635 whole entry): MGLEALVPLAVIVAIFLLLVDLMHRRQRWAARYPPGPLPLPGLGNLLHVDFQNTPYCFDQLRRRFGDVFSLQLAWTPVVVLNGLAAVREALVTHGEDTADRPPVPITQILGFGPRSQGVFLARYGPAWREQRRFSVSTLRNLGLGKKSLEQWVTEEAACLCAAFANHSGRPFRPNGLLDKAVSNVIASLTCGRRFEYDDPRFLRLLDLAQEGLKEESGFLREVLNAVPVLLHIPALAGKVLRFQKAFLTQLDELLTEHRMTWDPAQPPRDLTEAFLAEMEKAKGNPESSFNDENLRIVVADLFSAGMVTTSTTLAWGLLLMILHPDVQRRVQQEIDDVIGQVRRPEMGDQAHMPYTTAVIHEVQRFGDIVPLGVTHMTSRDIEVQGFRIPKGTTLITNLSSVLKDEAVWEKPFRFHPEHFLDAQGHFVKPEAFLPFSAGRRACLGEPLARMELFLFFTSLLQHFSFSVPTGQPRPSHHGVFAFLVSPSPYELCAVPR
The target of another data set is T2, Cytochrome P450 2B6 (Homo sapiens, UniProt P20813).
T2 sequence (P20813 whole entry): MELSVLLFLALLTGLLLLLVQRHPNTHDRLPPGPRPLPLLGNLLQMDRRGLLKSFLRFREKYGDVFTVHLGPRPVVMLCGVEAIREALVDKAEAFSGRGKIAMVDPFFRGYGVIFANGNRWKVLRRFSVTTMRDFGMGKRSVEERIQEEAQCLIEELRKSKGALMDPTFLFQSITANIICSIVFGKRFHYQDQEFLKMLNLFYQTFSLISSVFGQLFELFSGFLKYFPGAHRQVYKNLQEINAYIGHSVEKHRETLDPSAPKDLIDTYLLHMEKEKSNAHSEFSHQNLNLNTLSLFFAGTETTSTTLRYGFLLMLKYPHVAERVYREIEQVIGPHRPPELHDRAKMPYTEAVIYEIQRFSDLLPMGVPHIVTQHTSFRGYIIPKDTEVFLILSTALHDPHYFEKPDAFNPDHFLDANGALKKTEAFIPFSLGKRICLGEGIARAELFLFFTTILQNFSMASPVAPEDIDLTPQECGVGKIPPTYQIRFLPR
Description: Reversible inhibition of CYP2B6 bupropion hydroxylase activity in human liver microsomes by LC-MS/MS analysis. The format is ADME. The method in brief: as §1

Data set [3] in a line: Plasma clearance in CD-1 mouse at 1 mg/kg, iv and 3 or 5 mg/kg, po. It is filed as ADME, organism-based. The procedure, abridged: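 Male CD-1 mice (25−35 g), cannulated Wistar-Han rats (250 g), beagle dogs (12 kg) and cynomolgus monkeys (7 kg), fasted overnight and fed 1.0 or 2.0 h after dosing. iv 1 mg/kg in saline or 12% sulfobutyl ether β-cyclodextrin; po 3 or 5 mg/kg in 0.5% methylcellulose. Parameters calculated from plasma concentration−time data; mean ± SD for n = 3, individual values for n = 2.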

The next data set has as its target Cytochrome P450 2C19 (Homo sapiens, UniProt P33261). The experiment in a line: Time-dependent inhibition of CYP2C19 in human liver microsomes. It is filed as ADME. The procedure, abridged: (§2)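 Time- and concentration-dependent CYP inhibition assessed by an IC₅₀ shift assay in human liver microsomes.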
The nature of data set [4]: Drug excretion in Wistar rat urine at 1 mg/kg, iv. It is filed as ADME, organism-based. The settings on record: read-out: Drug excretion. The procedure, abridged: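 Male animals (beagle dogs 12 kg, Wistar-Han rats 250 g, cynomolgus monkeys 7 kg), fasted overnight and fed 1.0 or 2.0 h after dosing, water ad libitum. Dosed iv at 1 mg/kg in saline or 12% sulfobutyl ether β-cyclodextrin. Fraction of the iv dose excreted unchanged in urine.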

A further data set has as its system Liver microsome. The experiment in a line: Metabolic stability in NADPH-supplemented human liver microsomes assessed as GSH adduct formation. The format is ADME. The procedure, abridged:
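Incubation in NADPH-supplemented human liver microsomes or cryopreserved human hepatocytes, examined for glutathione adduct formation.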

The next data set concerns Cynomolgus monkey. Description: In vivo inhibition of MPO in LPS-stimulated po dosed cynomolgous monkey administered 1 hr post LPS challenge measured after 2 hrs. It is filed as functional, organism-based. The settings on record: Macaca fascicularis. The procedure, abridged: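 Randomized crossover design in cynomolgus monkeys given iv LPS, then oral vehicle or compound (5, 20, 80 mg/kg) 1 h later. Heparinized plasma collected 2 h after dosing. Total MPO captured on anti-MPO antibody plates, plasma exchanged for drug-free medium, and residual activity read by Amplex Red peroxidation. EC₅₀ from a mixed-effect sigmoid model of exposure versus activity.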

For the next data set, the target named is T3, Cytochrome P450 1A2 (Homo sapiens, UniProt P05177).
T3 sequence (P05177 whole entry): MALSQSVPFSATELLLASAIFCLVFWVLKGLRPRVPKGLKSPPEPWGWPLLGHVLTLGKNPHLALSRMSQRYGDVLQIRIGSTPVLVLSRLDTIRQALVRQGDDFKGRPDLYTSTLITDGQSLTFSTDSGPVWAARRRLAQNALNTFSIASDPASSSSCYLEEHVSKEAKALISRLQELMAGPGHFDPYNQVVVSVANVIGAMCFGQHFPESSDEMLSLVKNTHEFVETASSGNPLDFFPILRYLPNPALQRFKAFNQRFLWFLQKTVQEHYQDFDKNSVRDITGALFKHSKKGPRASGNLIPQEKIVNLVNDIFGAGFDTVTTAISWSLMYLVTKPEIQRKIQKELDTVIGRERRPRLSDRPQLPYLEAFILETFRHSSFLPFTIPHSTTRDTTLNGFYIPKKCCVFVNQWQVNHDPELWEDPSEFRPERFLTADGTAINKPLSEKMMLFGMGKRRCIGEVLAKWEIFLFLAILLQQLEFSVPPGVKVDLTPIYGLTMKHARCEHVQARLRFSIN
The experiment in a line: Reversible inhibition of CYP1A2 phenacetin O-deethylase activity in human liver microsomes by LC-MS/MS analysis. It is filed as ADME. The procedure, abridged: as §1

Data set [5] in a line: Volume of distribution at steady state in CD-1 mouse at 1 mg/kg, iv and 3 or 5 mg/kg, po. It is filed as ADME, organism-based. The settings on record: in vivo, read-out: Vdss. The method in brief: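 Male mice, rats, dogs and cynomolgus monkeys, fasted overnight, fed after dosing. Intravenous dose 1 mg/kg in saline or 12% sulfobutyl ether β-cyclodextrin; oral arm 3 or 5 mg/kg in 0.5% methylcellulose. Steady-state volume derived from plasma concentration−time data; mean ± SD for n = 3, individual values for n = 2.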

The target in data set [6] is T1, Cytochrome P450 2C9. Description: Time-dependent inhibition of CYP2C9 in human liver microsomes. The format is ADME. The method in brief:
as §2

Sequence of Cytochrome P450 2C19 (P33261 whole entry): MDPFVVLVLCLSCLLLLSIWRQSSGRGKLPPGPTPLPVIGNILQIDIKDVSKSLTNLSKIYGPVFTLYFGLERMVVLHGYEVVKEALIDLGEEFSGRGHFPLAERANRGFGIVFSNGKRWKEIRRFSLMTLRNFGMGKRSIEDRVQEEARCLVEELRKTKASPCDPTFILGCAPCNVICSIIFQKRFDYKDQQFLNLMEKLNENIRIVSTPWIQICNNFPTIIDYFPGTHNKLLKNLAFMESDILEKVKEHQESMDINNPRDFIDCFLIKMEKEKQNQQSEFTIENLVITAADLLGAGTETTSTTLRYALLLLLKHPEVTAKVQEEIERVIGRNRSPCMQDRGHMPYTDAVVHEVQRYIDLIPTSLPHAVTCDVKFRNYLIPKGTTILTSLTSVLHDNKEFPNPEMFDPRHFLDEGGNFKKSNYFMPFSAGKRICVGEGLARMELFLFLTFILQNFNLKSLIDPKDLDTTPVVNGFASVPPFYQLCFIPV

As to `COc1ccc(Cl)cc1-c1cc(=O)[nH]c(=S)n1CC(N)=O` [PF-06282999], the IC50 on Cytochrome P450 2C9 [1], on Cytochrome P450 2D6, at Cytochrome P450 2B6, at Cytochrome P450 2C19, at Cytochrome P450 1A2 and at Cytochrome P450 2C9 [6] was greater than 100 µM throughout. The Tmax in data set [2] turned out to be 1.5 h. Further, the clearance in [3] came to 10.1 mL/min/kg. Besides, the dose excreted in data set [4] turned out to be 26%. For the same molecule, in the data set on Liver microsome, the Stability entry is reported as “Stable”. For the same molecule, in the data set on Cynomolgus monkey, the EC50 was found to be 3.8 µM. Also, the Vd in data set [5] was found to be 0.9 L/kg.
